An excerpt weighted towards active compounds, which were near 1.8% of everything screened.
CHRM5 PAM = potentiates acetylcholine response at human M5 receptor. AID 624038. CHO-K1 hM5, Fluo-8 calcium, ACh EC20 PAM; 0% = ACh EC20, 100% = ACh EC100. P08912. 360,000 tested, 0.3% active. activation, % at 3 µM;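 active = activation above the run cutoff, the mean activation of all test compounds plus 3 SD, cut at about 18% in these data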
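Replicates: One well per compound, no replicates | System: Human M5 receptor in CHO-K1 cells | Benchmarks: Low control EC20 acetylcholine (0%), high control EC100 acetylcholine (100%) | Probe or stimulus: Acetylcholine, EC20 level | Times: Fluo-8 loading 80 min at 37 °C plus 30 min room temperature | Signal: Intracellular calcium via Fluo-8 fluorescence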
M4 antag = blocks acetylcholine activation of human M4 receptor. CHO-hM4 cells, ACh EC80, Fluo-8 calcium fluorescence. P08173. AID 624125. 360,000 tested, 0.73% active. inhibition, % at 3 µM;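 active = inhibition above its plate's cutoff, the mean inhibition of sample wells plus 3 SD, cut at about 27% in these data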;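 note: 0% = acetylcholine EC80 with DMSO and 100% = DMSO without agonist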
Target sequence (P08173 whole entry, looked up): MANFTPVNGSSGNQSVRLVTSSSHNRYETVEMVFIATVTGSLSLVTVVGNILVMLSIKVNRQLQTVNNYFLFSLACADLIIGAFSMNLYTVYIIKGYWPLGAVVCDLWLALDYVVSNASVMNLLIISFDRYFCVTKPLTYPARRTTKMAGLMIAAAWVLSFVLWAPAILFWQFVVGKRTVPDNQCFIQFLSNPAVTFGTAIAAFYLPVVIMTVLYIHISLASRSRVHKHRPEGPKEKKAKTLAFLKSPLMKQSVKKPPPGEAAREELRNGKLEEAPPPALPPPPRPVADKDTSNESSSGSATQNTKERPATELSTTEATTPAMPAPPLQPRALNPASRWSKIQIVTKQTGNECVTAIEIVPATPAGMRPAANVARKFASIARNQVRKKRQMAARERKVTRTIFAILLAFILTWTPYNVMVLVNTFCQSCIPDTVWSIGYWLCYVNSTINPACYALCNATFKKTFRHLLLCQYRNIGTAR
CHRM4 PAM = potentiates acetylcholine response at human M4 receptor. P08173. CHO-K1 hM4/Gqi5, Fluo-8 calcium fluorescence, ACh EC20; 0% = ACh EC20, 100% = maximal ACh. activation, % at 3 µM. 360,000 tested, 0.4% active;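 active = activation above its plate's cutoff, the mean activation of sample wells plus 3 SD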
M4 ag = agonists of human muscarinic M4 receptor (CHRM4); AID 624127; 360,000 tested, 0.14% active; activation, % at 3 µM; P08173; CHO-K1 hM4/Gqi5, Fluo-8 calcium fluorescence; vehicle 0%, full acetylcholine response 100%;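 active = activation above the run mean over all test wells plus 3 SD, cut at about 32% in these data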;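 note: peak over basal fluorescence ratio per well then scaled between controls; 0% = DMSO wells and 100% = acetylcholine at EC100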
M5 ag = CHRM5 agonism in calcium assay; 360,000 tested, 0.19% active; CHO-K1 hM5 cells, Fluo-8 calcium fluorescence; 0% DMSO wells, 100% maximal acetylcholine response; activation, % at 3 µM; P08912;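 active = activation above the run's mean over test compounds plus 3 SD, cut at about 23% in these data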;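 note: signal is peak over basal fluorescence ratio across the kinetic read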
M5 antag = antagonists of human muscarinic M5 receptor (CHRM5); P08912; CHO-hM5 cells, Fluo-8 calcium fluorescence, ACh EC80; inhibition, % at 3 µM; 360,000 tested, 0.59% active; AID 624040;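 active = inhibition above a per-plate cutoff, the mean of that plate's test compounds plus 3 SD, cut at about 27% in these data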;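 note: 0% = acetylcholine EC80 with DMSO and 100% = DMSO without agonist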
* = called active by the depositor; . = no result shown; ! = a repeat was not active.

SMILES	CHRM5 PAM	M4 antag	CHRM4 PAM	M4 ag	M5 ag	M5 antag
COC(=O)C12OCC34C(CC5C(C)=C(O)C(=O)CC5(C)C3C(O)C1O)OC(=O)C(OC(=O)/C=C(\C)C(C)C)C24 (centres undefined)	-5	-15	11	0	-8	11
COC(=O)NC(=C(Cl)Cl)P(=O)(c1ccccc1)c1ccccc1	16	3	31*	1	2	-17
O=c1[nH]c(=O)n(Cc2ccc(F)cc2)c(O)c1C=NCC1CCCO1 (centres undefined)	38*	-10	6	1	0	-18
C[C@]12CC[C@@H](O)CC1=CC(=O)C1C2CC[C@]2(C)C(=O)[C@H](O)CC12 (some centres undefined)	0	-19	4	2	2	-11
O=S(=O)(NC1CN2CCC1CC2)c1ccc(Cl)cc1 (centres undefined)	-3	1	0	1	-7	17
C[n+]1c(-c2ccccc2)cc(-c2ccc(Cl)cc2)cc1-c1ccccc1	1	1	-2	2	-9	7
COc1cc(Br)cc(CN2CCN(C)CC2)c1O	-20	41*	-14	1	-6	10
O=c1[nH]c(=S)n(-c2ccccc2)c(O)c1/C=N/N1CCCCC1c1cccnc1 (centres undefined)	-2	-1	11	2	5	3
O=C1C2CCCN2C(c2cccnc2)N1c1ccc(Cl)cc1 (centres undefined)	3	1	30*	1	-2	-7
COC(=O)C1=C(c2c(C)noc2C)C[C@@H]2CC[C@H]1N2C(=O)NCc1ccco1	0	2	-5	2	3	11
COC(=O)[C@@]1(Sc2ccc(C)cc2)CC(=O)N(P(=O)(OC)OC)[C@@H]1c1ccccc1	-3	0	3	1	3	4
Oc1ccccc1-[n+]1c(-c2ccccc2)cc(-c2ccccc2)cc1-c1ccccc1	-13	28*	-18	3	-11	11
CC(Cc1ccccc1Sc1ccccc1)N(C)C (centres undefined)	-21	92*	-40	3	-7	99*
COc1ccc(NC2=NC(C)(C)CS2)cc1	-13	3	-12	15	-12	12
CC1(C)OC(c2ccccc2)=C/C(=C/C=C2C(=O)NC(=O)NC2=O)O1	-19	3	-8	20	75*	14
CC(C)C[C@@H]1COc2cccc(N3CCN(C)CC3)c2S(=O)(=O)N1	-22	71*	-15	0	-7	99*
Cc1cc(N(CCCl)CCCl)ccc1/C=N/N=C(\N)c1cnccn1	-7	-10	-9	4	-5	8
C[N+]1([O-])[C@@H]2CC(OC(=O)[C@H](CO)c3ccccc3)C[C@H]1[C@@H]1O[C@@H]12 (some centres undefined)	-18	99*	-17	2	-1	98*
O=c1[nH]c(O)c(C=Nc2ccc(Cl)c(C(F)(F)F)c2)c(=O)[nH]1	-34	34*	-16	0	-25	38*
CCOC(=O)C1(CCc2ccccc2)CCN(Cc2cccc3cnccc23)CC1	-20	11	-22	1	-10	81*
CCCCCC[N+](=O)[O-]	0	-4	-6	0	1	-3
Cc1ccc2c(c1N)C(=O)c1ccccc1C2=O	-12	14	-2	14	5	28*
CN1/C(=C\C=C2C(=O)NC(=S)NC2=O)C(C)(C)c2ccccc21	-24	15	-14	23	104*	22
O=C(Nc1ccc(Cl)cc1)OC1CN2CCC1CC2 (centres undefined)	-30	17	-34	21	-13	31*
Cc1cc(N(CCCl)CCCl)ccc1C=Cc1ccncn1	-24	1	-8	36*	23	13
SMILES	CHRM5 PAM	M4 antag	CHRM4 PAM	M4 ag	M5 ag	M5 antag
CSCCC(c1nnnn1Cc1ccccc1)N1CCC2(CC1)C(=O)NCN2c1ccccc1 (centres undefined)	0	2	-14	25	44*	-1
COc1cc(C2(C#N)CCN(C)CC2)cc(OC)c1OC	9	-24	8	6	-2	0
C[N+]1(C)C2CC(OC(=O)[C@H](CO)c3ccccc3)CC1C1OC12 (some centres undefined)	-18	.	.	.	-2	99*
C[N+]1(C)CCC(OC(=O)C(c2ccccc2)c2ccccc2)CC1	-19	98*	-16	0	-2	99*
C[C@]12CCC(=O)C=C1C=CC1C2CC[C@@]2(C)C1CC[C@@H]2O (some centres undefined)	-1	-8	-1	1	0	16
O=C1NC(=O)N(c2ccccc2)C(=O)/C1=C/c1ccc(Sc2ccccc2)o1	6	-1	6	3	2	-1
CCOC(=O)[C@]12Cc3cc(OC)ccc3[C@H]1N(C(C)C)C(=O)c1cc(OC)ccc12	7	4	3	2	5	0
Cc1cc(OCC(=O)N2CCC(C(=O)O)(c3ccccc3)CC2)c2c(C)c(C)c(=O)oc2c1	-2	76*	-16	0	2	2
O=C(N/N=C/c1c(O)n(C2CCCCC2)c(=S)[nH]c1=O)c1ccccc1	-3	-23	0	-1	-4	7
CCCCn1nnnc1C(C1CC1)N1CCC2(CC1)C(=O)NCN2c1ccccc1 (centres undefined)	-4	-6	-7	6	0	5
Cc1[nH]c2ccc(OC(F)(F)F)cc2c1CCNCc1ccc(Cl)cc1	2	10	1	15	3	9
CN(c1ccccc1)P(=O)(N1CC1)N1CC1	9	-4	12	1	7	3
CCOC(=O)[C@]12Cc3cc(Cl)ccc3[C@H]1N(C(C)C)C(=O)c1ccccc12	10	1	16	-2	2	5
N[C@@H](CCl)C(=O)O	-8	51*	-16	1	2	7
COc1ccc(C(=O)OC2CC3CCC(C2)[N+]3(C)[O-])cc1OC (centres undefined)	1	-16	4	0	-3	3
OC(CN1CCCCC1)c1c[nH]c2ccccc12 (centres undefined)	-14	86*	-18	0	-5	25
CN(C)[C@@H]1C(=O)C(C(N)=O)=C(O)[C@@]2(O)C(=O)C3=C(O)c4c(O)cccc4[C@@](C)(O)C3[C@H](O)C12 (some centres undefined)	-19	49*!	-18	5	1	23
O=c1cc(C(F)(F)F)c2cc3c4c(c2o1)CCCN4CCC3	-16	45*	-16	86*	71*	52*

Screens as filed in PubChem BioAssay.
